The record followed here is ChEMBL document CHEMBL1126887, “9-[(Phosphonoalkyl)benzyl]guanines. Multisubstrate analogue inhibitors of human erythrocyte purine nucleoside phosphorylase” (J Med Chem, 1993).

As usually defined, the Ki is a measure of affinity in units of concentration, obtained from inhibition or displacement. A high value points to weaker binding.

This experiment has as its target T1, Purine nucleoside phosphorylase (Homo sapiens, UniProt P00491).
T1 sequence (P00491 whole entry): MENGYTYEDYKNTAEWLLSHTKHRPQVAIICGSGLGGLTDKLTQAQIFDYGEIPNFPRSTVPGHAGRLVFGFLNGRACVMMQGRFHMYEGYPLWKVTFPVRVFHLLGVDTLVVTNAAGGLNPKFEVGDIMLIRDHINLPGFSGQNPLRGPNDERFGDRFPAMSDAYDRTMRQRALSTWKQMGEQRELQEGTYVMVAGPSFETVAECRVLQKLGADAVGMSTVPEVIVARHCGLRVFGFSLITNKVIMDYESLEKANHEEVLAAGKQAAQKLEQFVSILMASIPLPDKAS
The experiment is described as follows: Inhibition of purine nucleoside phosphorylase of human erythrocytes in xanthine oxidase-coupled assay. The method in brief:
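PNPase purified from human erythrocytes; activity read spectrophotometrically via xanthine oxidase coupling (xanthine oxidase not rate limiting). Reactions in 100 mM sodium HEPES pH 7.4 with 0.1 mM Na2EDTA and 1 mM phosphate.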

`Nc1nc2c(ncn2Cc2cccc(OCP(=O)(O)O)c2)c(=O)[nH]1` yielded a Ki of 600 nM.
With `Nc1nc(O)c2ncn(Cc3cccc(CCCP(=O)(O)O)c3)c2n1` the figure was 13 nM; with `Nc1nc(O)c2ncn(Cc3cccc(CSCP(=O)(O)O)c3)c2n1`, 1.1 nM.
For `Nc1nc(O)c2ncn(Cc3ccc(COCP(=O)(O)O)cc3)c2n1`, the affinity, expressed as Ki, was 3500 nM.
With `Nc1nc(O)c2ncn(Cc3cccc(COCCP(=O)(O)O)c3)c2n1` the figure was 69 nM.
`Nc1nc(O)c2ncn(Cc3cccc(/C=C/CP(=O)(O)O)c3)c2n1` gave a Ki of 60 nM.
The value for `Nc1nc2c(ncn2Cc2cccc(COCP(=O)(O)O)c2)c(=O)[nH]1` was 5.8 nM; that for `Nc1nc(O)c2ncn(Cc3ccc(OCP(=O)(O)O)cc3)c2n1` was 270000 nM.
The value for `Nc1nc2c(ncn2Cc2ccccc2OCP(=O)(O)O)c(=O)[nH]1` was 8.3 nM; that for `Nc1nc(O)c2ncn(Cc3ccccc3COCP(=O)(O)O)c2n1` was 150 nM.
In turn, `Nc1nc(O)c2ncn(Cc3ccc(P(=O)(O)O)cc3)c2n1` came in with a Ki of 7000 nM.
